CHO parental Ca: ATP-evoked calcium signal inhibitors, parental CHO, primary screen, counter-screen for OX1R antagonist project, cell-based, fluorescence, Fluo-8 calcium dye; parental CHO-K1, ATP-induced calcium, Fluo-8 fluorescence; actives 0.63% (n = 330,000); AID 463079, 2010; inhibition, % at 5.6 µM;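 active = inhibition above that plate's mean sample inhibition plus 3 SD, cut at about 26% in these data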
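Material – parental CHO cells · Reagent – ATP stimulus · Compound – single nominal dose of 5.6 µM per compound · Detection – Fluo-8 fluorescence · Read-out basis – percent inhibition of calcium signal · Controls – ATP-challenged DMSO wells low, unchallenged DMSO wells high · Repeats – no replicates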
TAAR1 ag: human TAAR1 agonists, primary screen, Fluo-8 calcium fluorescence, CHO RD-HGA16 cells. vehicle wells 0%, saturating PEA agonist 100%. Trace amine-associated receptor 1 (Homo sapiens), Q96RJ0. AID 624467, 2012. actives 0.99% (n = 360,000). activation, % at 3 µM;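 active = activation above the mean activation of all test compounds in the run plus 3 SD, cut at about 38% in these data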
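Assay system – CHO-derived RD-HGA16 cells with stable Gα16 and human TAAR1 · Compound dosing – one-point dosing at 3 µM (nominal) · Incubation – 17-24 h seeding, 75 min 37 °C dye, 30 min RT · Measured by – kinetic Fluo-8 calcium fluorescence · Control set – DMSO vehicle as 0%, PEA at EC100 as 100% · Repeats – single well for each compound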
OX1R antag-1: antagonists of human orexin 1 receptor (OX1R); Orexin/Hypocretin receptor type 1 (Homo sapiens), O43613; OX1R-expressing cells, FRET antagonist read-out; inhibition, % at 6.6 µM; actives 1.8% (n = 330,000); AID 485270, 2010; in the data active = inhibition mostly above about 38%, no sharp cut-off; inactive = mostly below about 40%
Target sequence (O43613 whole entry, looked up): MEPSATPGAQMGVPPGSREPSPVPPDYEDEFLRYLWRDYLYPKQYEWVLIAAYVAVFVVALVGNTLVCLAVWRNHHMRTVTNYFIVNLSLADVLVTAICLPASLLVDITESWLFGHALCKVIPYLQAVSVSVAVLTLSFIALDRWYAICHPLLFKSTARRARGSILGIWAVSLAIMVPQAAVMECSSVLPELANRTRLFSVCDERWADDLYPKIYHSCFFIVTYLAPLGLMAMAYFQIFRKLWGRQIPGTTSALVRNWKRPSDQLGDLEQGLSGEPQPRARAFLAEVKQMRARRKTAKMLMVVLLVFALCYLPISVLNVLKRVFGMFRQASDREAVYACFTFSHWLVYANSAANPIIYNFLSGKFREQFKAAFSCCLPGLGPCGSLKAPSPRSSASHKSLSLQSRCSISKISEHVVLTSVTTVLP
GPR7 antagonist: GPR7 receptor antagonists, primary screen, cell-based, fluorescence, single concentration; AID 1861, 2009; actives 1.1% (n = 290,000); inhibition, % at 4.4 µM; Neuropeptides B/W receptor type 1 (Homo sapiens), P48145; GPR7-expressing cells, fluorescence antagonist assay; in the data active = inhibition above about 16%, passing the limit was not always enough;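 note: cells stimulated with the agonist NPW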
TAAR1 antag: human TAAR1 antagonists, primary screen, Fluo-8 calcium fluorescence, CHO RD-HGA16 cells; Trace amine-associated receptor 1 (Homo sapiens), Q96RJ0; antagonist; inhibition, % at 3 µM; actives 1.5% (n = 360,000);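 active = inhibition above a per-plate cutoff, the mean inhibition of test compounds on that plate plus 3 SD, cut at about 49% in these data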
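Test system – hTAAR1-expressing CHO RD-HGA16 cells, Gα16-coupled · Also added – β-PEA at EC80 concentration, post-compound challenge · Compound – 3 µM, single point · Incubation – dye loading 75 min at 37 °C, then 30 min room temperature · Measured by – Fluo-8 intracellular calcium dye fluorescence, real-time kinetic reads · Benchmarks – vehicle and agonist controls · Replicates – singlicate, one well per test compound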
OX1R antag-2: OX1R (HCRTR1) antagonists, primary screen, fluorescence, CHO/OX1R cells, Fluo-8 calcium, orexin A. Fluo-8 calcium fluorescence. Orexin/Hypocretin receptor type 1 (Homo sapiens), O43613. actives 0.43% (n = 330,000). inhibition, % at 5 µM. AID 434989, 2010;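 active = inhibition above its plate's threshold, mean inhibition of all tested compounds on the plate plus 3 SD, cut at about 37% in these data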
GPR7 antag conf: GPR7 receptor antagonists, confirmation, cell-based, fluorescence, single concentration; GPR7-expressing cells, calcium fluorescence antagonist mode; AID 1952, 2009; actives 52% (n = 2,400); shares compounds with GPR7 antagonist; inhibition, % at 4.4 µM; in the data active = inhibition above about 24%;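 note: stimulated with the GPR7 agonist NPW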
MCHR1 antag: MCHR1 antagonists in cells, counter-screen for GPR7 antagonist project, cell-based, fluorescence, human | shares compounds with GPR7 antagonist | MCHR1-expressing cells, fluorescence antagonist assay | inhibition, % at 4.4 µM | actives 62% (n = 2,400) | AID 2148, 2009; in the data active = inhibition above about 22%
TAAR1 ag confirm: human TAAR1 agonists, retest of hits, confirmation, Fluo-8 calcium fluorescence, CHO RD-HGA16 cells; scaled: DMSO 0%, maximal phenethylamine 100%; actives 82% (n = 2,400); activation, % at 3 µM; shares compounds with TAAR1 ag; AID 651783, 2012;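 active = activation above a cutoff set at the run's mean compound activation plus 3 SD, cut at about 39% in these data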
Ga16 nonsel ag: nonselective calcium mobilization agonists, CHO-Ga16 cells, counter-screen for hTAAR1 agonist project, cell-based, fluorescence, CHO-Ga16 parental line; shares compounds with TAAR1 ag; Fluo-8 calcium fluorescence; normalized to maximal ATP response, DMSO zero; activation, % at 3 µM; actives 50% (n = 2,400); AID 651787, 2012;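 active = activation above the run cutoff, the mean activation over all tested wells plus 3 SD, cut at about 12% in these data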
TAAR1 desensitize: TAAR1 desensitization by agonist hits, confirmation, counter-screen for TAAR1 agonist project, cell-based, fluorescence, tachyphylaxis. actives 46% (n = 2,400). inhibition, % at 3 µM. shares compounds with TAAR1 ag. CHO RD-HGA16 hTAAR1, Fluo-8 calcium, beta-PEA response inhibition. AID 651951, 2012;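 active = inhibition above the run cutoff, the mean inhibition of all test compounds plus 3 SD, cut at about 49% in these data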;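 note: beta-PEA stimulus applied at its EC80; loss of beta-PEA calcium signal after compound pretreatment read as receptor desensitization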
Ga16 antag count: inhibition of ATP-evoked calcium response in CHO-Ga16 cells, counter-screen for TAAR1 agonist project, cell-based, fluorescence; shares compounds with TAAR1 ag; CHO-Ga16 ATP-induced calcium, Fluo-8 fluorescence; inhibition, % at 3 µM; actives 39% (n = 2,400);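 active = inhibition above the plate's mean compound inhibition plus 3 SD, computed per plate, cut at about 22% in these data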
Of the large screens only hits and unclear results are named; the others gave an inactive call (follow-up assays come after a bar, where shown). Compounds with a hit are over-represented: about 4.5% of the library has one in this group of screens.

CSc1ccc(C(=O)C2CCCN(C(=O)Cn3cnnn3)C2)cc1 (stereo unspecified)	none
CCCCCCCOC(=O)C[N+](C)(C)CCOC1CC2CCC1(C)C2(C)C (stereo unspecified)	TAAR1 ag 56, GPR7 antagonist 28 (no result: CHO parental Ca, OX1R antag-1, OX1R antag-2) | GPR7 antag conf 67 | MCHR1 antag 87 | TAAR1 ag confirm 74 | Ga16 nonsel ag 38 | TAAR1 desensitize inactive | Ga16 antag count 35
Cc1cccc(C)c1NC(=O)C1(C)CCC(=O)N1C1CC1 (stereo unspecified)	none (no result: CHO parental Ca, OX1R antag-1, GPR7 antagonist, OX1R antag-2)
Cc1n[nH]c(C)c1N1C(=O)c2cccc3c(N4CCCCCC4)ccc(c23)C1=O	CHO parental Ca 76, TAAR1 ag 148, GPR7 antagonist 52, TAAR1 antag 82, OX1R antag-2 90 | GPR7 antag conf 41 | MCHR1 antag 56 | TAAR1 ag confirm 88 | Ga16 nonsel ag 119 | TAAR1 desensitize 74 | Ga16 antag count 82
CCCc1ccc(-c2cc(NC(=O)Cc3c(C)[nH]c4ccccc34)ccc2N(C)c2cccnc2)cc1	none (no result: CHO parental Ca, OX1R antag-1, GPR7 antagonist, OX1R antag-2)
Cc1cc(N2CCCCC2)nc(NCc2ccccc2)n1	TAAR1 ag 100, GPR7 antagonist 84, TAAR1 antag 64 | GPR7 antag conf 73 | MCHR1 antag 89 | TAAR1 ag confirm 73 | Ga16 nonsel ag 38 | TAAR1 desensitize 71 | Ga16 antag count 50
CC[C@@H](C(=O)[C@@H](C)[C@@H](O)[C@H](C)CCc1ccc(C)c(O)c1C(=O)O)[C@H]1O[C@](CC)([C@H]2CC[C@](O)(CC)[C@H](C)O2)C[C@@H]1C	CHO parental Ca 39, TAAR1 ag 76, GPR7 antagonist 48, TAAR1 antag 67, OX1R antag-2 40 | GPR7 antag conf 48 | MCHR1 antag 38 | TAAR1 ag confirm 73 | Ga16 nonsel ag 65 | TAAR1 desensitize 73 | Ga16 antag count 52
COC(=O)C(NC(=O)c1ccccc1C)(Nc1ncc(S(=O)(=O)c2ccc([N+](=O)[O-])cc2)s1)C(F)(F)F (stereo unspecified)	TAAR1 ag 70, GPR7 antagonist 35 | GPR7 antag conf 41 | MCHR1 antag 37 | TAAR1 ag confirm 55 | Ga16 nonsel ag 26 | TAAR1 desensitize 52 | Ga16 antag count 23
CCC(c1nnnn1Cc1ccco1)N(CCc1ccccc1)Cc1cc2cc(C)ccc2[nH]c1=O (stereo unspecified)	none (no result: TAAR1 ag, GPR7 antagonist, TAAR1 antag) | Ga16 nonsel ag inactive | Ga16 antag count inactive
COc1ccc(-c2ccc(C(=O)Nc3cccc(C(C)=O)c3)c3occc23)c(C)c1	none (no result: CHO parental Ca, OX1R antag-1, GPR7 antagonist, OX1R antag-2)
COc1ccc(NC(=O)Nc2cccc(OC)c2)cc1	none
O=S(=O)(NC1CCCC1)c1ccc(S(=O)(=O)NC2CCCC2)cc1	TAAR1 ag 57, GPR7 antagonist 43 | GPR7 antag conf 51 | MCHR1 antag 33 | TAAR1 ag confirm 45 | Ga16 nonsel ag 24 | TAAR1 desensitize inactive | Ga16 antag count 32
O=C(N/N=C/c1ccc(O)cc1)c1ccc(COc2cc(Cl)ccc2Cl)o1	CHO parental Ca 59, TAAR1 ag 93, GPR7 antagonist 53, TAAR1 antag 76, OX1R antag-2 67 | GPR7 antag conf 68 | MCHR1 antag 78 | TAAR1 ag confirm 98 | Ga16 nonsel ag 69 | TAAR1 desensitize 87 | Ga16 antag count 59
Cc1nc(SCc2nc3ccc([N+](=O)[O-])cc3[nH]2)c2oc3ccccc3c2n1	none (no result: GPR7 antagonist)
CC1CN(C(=O)CSc2nnc(-c3cccs3)n2N)CC(C)O1 (stereo unspecified)	none (no result: GPR7 antagonist)
COc1cccc2c1C(=O)c1ccc3ccccc3c1C2=O	none (no result: TAAR1 ag, TAAR1 antag)
CC(C)NC(=O)C1CCCN(S(=O)(=O)c2cccs2)C1 (stereo unspecified)	none
CC1(C(=O)NS(=O)(=O)c2ccc(F)cc2F)CCN1C(=O)c1ccccc1CCc1ccccc1 (stereo unspecified)	none (no result: CHO parental Ca, OX1R antag-1, GPR7 antagonist, OX1R antag-2)
O=C1/C(=C\c2cc([N+](=O)[O-])ccc2O)SC(=S)N1Cc1ccc(Cl)cc1	CHO parental Ca 62, TAAR1 ag 84, GPR7 antagonist 35, TAAR1 antag 87, OX1R antag-2 68 | GPR7 antag conf 47 | MCHR1 antag 86 | TAAR1 ag confirm 113 | Ga16 nonsel ag 121 | TAAR1 desensitize 102 | Ga16 antag count 97
